According to ChEMBL document CHEMBL4689842, “EUbOPEN Chemogenomics Library wave 1” (2021):

System: U2OS
Experiment: Multiplex assay against U2OS
Assay type: toxicity, cell-based
Conditions: human
In short: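 With compound added, live cells were imaged on a CQ1 microscope at 37°C and 5% CO2; staining with Hoechst33342, BioTracker Green Microtubule Cytoskeleton Dye, MitoTracker Red and Annexin V Alexa Fluor 680 had been done at seeding. The CellPathfinder machine-learning gating scheme split cells into Hoechst high-intensity objects or normal cells, normal cells into healthy, pyknosed or fragmented nuclei, and pyknosed cells into mitotic or apoptotic. The tubulin, mitochondrial-mass and membrane-permeability phenotypes are per cents of healthy-nucleus cells.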

[1] = 12 h, 1 µM, compound concentration 1 uM, replicate 1
[2] = 12 h, 1 µM, compound concentration 1 uM, replicate 2
[3] = 12 h, 10 µM, compound concentration 10 uM, replicate 1
[4] = 12 h, 10 µM, compound concentration 10 uM, replicate 2
[5] = 24 h, 1 µM, compound concentration 1 uM, replicate 1
[6] = 24 h, 1 µM, compound concentration 1 uM, replicate 2
[7] = 24 h, 10 µM, compound concentration 10 uM, replicate 1

N#Cc1cccc(C(=O)Nc2cc(-c3ccccc3)nn2-c2ccccc2)c1
Population Apoptotic (%) [1]: 33%
Population Fragmented Nuclei (%) [1]: 14%
Population Healthy Nuclei (%) [1]: 73%
Population Hoechst High Intensity Objects (%) [1]: 9%
Population Membrane Permeable-Phenotype (%) [1]: 2%
Population Mitotic Cells (%) [1]: 66%
Population Normal (%) [1]: 90%
Population Pyknosed Nuclei (%) [1]: 12%
Population Tubulin-Different-Phenotype (%) [1]: 13%
Total Cell Count [1]: 109
Population Apoptotic (%) [2]: 16%
Population Fragmented Nuclei (%) [2]: 5%
Population Healthy Nuclei (%) [2]: 84%
Population Hoechst High Intensity Objects (%) [2]: 3%
Population Membrane Permeable-Phenotype (%) [2]: 6%
Population Mitochondria Different-Phenotype (%) [2]: 8%
Population Mitotic Cells (%) [2]: 83%
Population Normal (%) [2]: 96%
Population Pyknosed Nuclei (%) [2]: 10%
Population Tubulin-Different-Phenotype (%) [2]: 16%
Total Cell Count [2]: 59
Population Apoptotic (%) [3]: 50%
Population Fragmented Nuclei (%) [3]: 14%
Population Healthy Nuclei (%) [3]: 69%
Population Hoechst High Intensity Objects (%) [3]: 6%
Population Membrane Permeable-Phenotype (%) [3]: 22%
Population Mitochondria Different-Phenotype (%) [3]: 86%
Population Mitotic Cells (%) [3]: 50%
Population Normal (%) [3]: 93%
Population Pyknosed Nuclei (%) [3]: 15%
Population Tubulin-Different-Phenotype (%) [3]: 100%
Total Cell Count [3]: 121
Population Apoptotic (%) [4]: 45%
Population Fragmented Nuclei (%) [4]: 9%
Population Healthy Nuclei (%) [4]: 60%
Population Hoechst High Intensity Objects (%) [4]: 9%
Population Membrane Permeable-Phenotype (%) [4]: 15%
Population Mitochondria Different-Phenotype (%) [4]: 84%
Population Mitotic Cells (%) [4]: 55%
Population Normal (%) [4]: 90%
Population Pyknosed Nuclei (%) [4]: 30%
Population Tubulin-Different-Phenotype (%) [4]: 97%
Total Cell Count [4]: 72
Population Apoptotic (%) [5]: 23%
Population Fragmented Nuclei (%) [5]: 13%
Population Healthy Nuclei (%) [5]: 76%
Population Hoechst High Intensity Objects (%) [5]: 11%
Population Mitochondria Different-Phenotype (%) [5]: 5%
Population Mitotic Cells (%) [5]: 76%
Population Normal (%) [5]: 88%
Population Tubulin-Different-Phenotype (%) [5]: 3%
Total Cell Count [5]: 137
Population Apoptotic (%) [6]: 14%
Population Fragmented Nuclei (%) [6]: 3%
Population Healthy Nuclei (%) [6]: 86%
Population Hoechst High Intensity Objects (%) [6]: 4%
Population Membrane Permeable-Phenotype (%) [6]: 1%
Population Mitochondria Different-Phenotype (%) [6]: 8%
Population Mitotic Cells (%) [6]: 85%
Population Normal (%) [6]: 95%
Population Pyknosed Nuclei (%) [6]: 10%
Population Tubulin-Different-Phenotype (%) [6]: 7%
Total Cell Count [6]: 68
Population Apoptotic (%) [7]: 35%
Population Fragmented Nuclei (%) [7]: 19%
Population Healthy Nuclei (%) [7]: 55%
Population Hoechst High Intensity Objects (%) [7]: 8%
Population Membrane Permeable-Phenotype (%) [7]: 33%
Population Mitochondria Different-Phenotype (%) [7]: 78%
Population Mitotic Cells (%) [7]: 64%
Population Normal (%) [7]: 91%
Population Pyknosed Nuclei (%) [7]: 25%
Population Tubulin-Different-Phenotype (%) [7]: 98%
